How the values were obtained:
MT4 [1] = assay: Inhibitory activity against MT-4 cells; type: functional; conditions: Homo sapiens, read-out: ED50 (the source's name)
Procedure, shortened: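 HIV-induced cytopathic effect measured in MT-4 cells, with cell viability read out using the vital dye XTT. ED50 was calculated from the percent cytoprotection for each compound.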

MT4 [2] = assay: Inhibitory activity against MT-4 cells, in the presence of human serum; type: functional; conditions: read-out: ED50 (the source's name)
Procedure, shortened: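 HIV cytopathic assay in MT-4 cells run in the presence of 40% human serum, with viability read out using the vital dye XTT. ED50 was calculated from the percent cytoprotection.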

[3] = target: Human immunodeficiency virus type 1 protease (Human immunodeficiency virus 1, UniProt Q72874); assay: Inhibitory activity against HIV-1 protease (Escherichia coli)
Procedure, shortened: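 Recombinant HIV-1 protease, cloned and expressed in E. coli. Ki values were determined with a fluorometric assay.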

| Structure (SMILES) | EC50 (MT4 [1]) [nM] | EC50 (MT4 [2]) [nM] | Ki [3] [nM] |
| --- | --- | --- | --- |
| CNC(=O)[C@@H](NC(=O)[C@H](OCc1ccccc1)[C@H](O)[C@@H](O)[C@@H](OCc1ccccc1)C(=O)N[C@H](C(=O)NC)C(C)C)C(C)C | 1300 | 34000 | – |
| O=C(NC1c2ccccc2C[C@H]1O)[C@H](OCc1ccccc1)[C@H](O)[C@@H](O)[C@@H](OCc1ccccc1)C(=O)N[C@H]1c2ccccc2C[C@H]1O (some centres not stated) | 96 | 1500 | 0.6 |
| O=C(NC1c2ccccc2C[C@H]1O)[C@H](CCc1ccccc1)[C@@H](O)[C@H](O)[C@@H](CCc1ccccc1)C(=O)N[C@H]1c2ccccc2C[C@H]1O (some centres not stated) | 93 | 390 | 1.1 |
| CNC(=O)[C@@H](NC(=O)[C@H](CCc1ccccc1)[C@@H](O)[C@H](O)[C@@H](CCc1ccccc1)C(=O)N[C@H](C(=O)NC)C(C)C)C(C)C | 1900 | 1400 | 0.4 |
| O=C(NC1c2ccccc2C[C@H]1O)[C@H](CCc1ccccc1)[C@H](O)[C@H](O)[C@@H](CCc1ccccc1)C(=O)N[C@H]1c2ccccc2C[C@H]1O (some centres not stated) | > 10000 | 15000 | 28 |
| CNC(=O)[C@@H](NC(=O)[C@H](CCc1ccccc1)[C@H](O)[C@H](O)[C@@H](CCc1ccccc1)C(=O)N[C@H](C(=O)NC)C(C)C)C(C)C | > 10000 | > 10000 | 112 |

— ChEMBL document CHEMBL1134627, “Synthesis of novel, potent, diol-based HIV-1 protease inhibitors via intermolecular pinacol homocoupling of (2S)-2-benzyloxymethyl-4-phenylbutanal” (J Med Chem, 2001)
